# Active and inactive are the calls of the source. No cut-off for these calls is given here.
# Assays:
# [1] = test system: Plasmodium falciparum; assay: Antiplasmodial activity against Plasmodium falciparum 3D7A infected in red blood cells preincubated for 24 hrs followed by [3H]-hypoxanthine addition measured after 24 hrs by scintillation counting; format: functional, cell-based
# Procedure, shortened: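 Whole-cell growth assay on sensitive P. falciparum strain 3D7A by [3H]hypoxanthine incorporation; two or three independent biological replicates per value.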
# [2] = test system: Plasmodium falciparum; assay: Ratio of IC50 for chloroquine/pyrimethamine-resistant Plasmodium falciparum V1/S infected in red blood cells to IC50 for wild type Plasmodium falciparum 3D7A infected in red blood cells; format: functional
# [3] = Ratio of IC50 for Plasmodium falciparum HB3 infected in red blood cells to IC50 for wild type Plasmodium falciparum 3D7A infected in red blood cells; format: functional
# [4] = Ratio of IC50 for chloroquine/pyrimethamine-resistant Plasmodium falciparum Dd2 infected in red blood cells to IC50 for wild type Plasmodium falciparum 3D7A infected in red blood cells; format: functional
# [5] = test system: Plasmodium falciparum; assay: Ratio of IC50 for pyrimethamine-resistant Plasmodium falciparum TC08 infected in red blood cells to IC50 for wild type Plasmodium falciparum 3D7A infected in red blood cells; format: functional
# [6] = test system: Plasmodium falciparum; assay: Ratio of IC50 for chloroquine-resistant Plasmodium falciparum T9/94 infected in red blood cells to IC50 for wild type Plasmodium falciparum 3D7A infected in red blood cells; format: functional
# [7] = test system: Plasmodium falciparum; assay: Ratio of IC50 for chloroquine/pyrimethamine/atovaquone-resistant Plasmodium falciparum Tm90C2B infected in red blood cells to IC50 for wild type Plasmodium falciparum 3D7A infected in red blood cells; format: functional
# [8] = test system: Plasmodium falciparum; assay: Ratio of IC50 for chloroquine/atovaquone/cycloguanil-resistant Plasmodium falciparum FCR3 infected in red blood cells to IC50 for wild type Plasmodium falciparum 3D7A infected in red blood cells; format: functional
# [9] = test system: Plasmodium falciparum; assay: Ratio of IC50 for chloroquine/pyrimethamine-resistant Plasmodium falciparum Tm90C2A infected in red blood cells to IC50 for wild type Plasmodium falciparum 3D7A infected in red blood cells; format: functional
# [10] = Volume of distribution at steady state in CD1 mouse at 1 mg/kg, iv measured up to 24 hrs post dose by LC-MS/MS analysis; format: ADME, organism-based; settings: in vivo, read-out: Vdss
# Procedure, shortened: (§1)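 Pharmacokinetics in mouse after a single intravenous dose of 1 mg/kg.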
# [11] = Oral bioavailability in CD1 mouse at 10 mg/kg measured up to 24 hrs post dose by LC-MS/MS analysis; format: ADME, organism-based; settings: in vivo
# Procedure, shortened: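 Oral bioavailability in mouse after a single oral dose of 10 mg/kg.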
# [12] = test system: Plasmodium falciparum; assay: Antimalarial activity against Plasmodium falciparum 3D7 0087/N9 infected in SCID mouse assessed as reduction in parasitemia at 120 mg/kg, po administered 3 days post infection dosed once a day for four consecutive days relative to control; format: functional; set-up: scale not given: the % may be the effect or the level left
# Procedure, shortened: (§2)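 SCID mice engrafted with human parasite P. falciparum Pf 3D70087/N9; oral dosing started 3 days after infection, once daily for four consecutive days; parasitemia compared with untreated controls.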
# [13] = test system: Liver; assay: Intrinsic clearance in human liver microsomes at 0.5 uM up to 45 mins in presence of NADPH by HPLC-MS/MS analysis; format: ADME, microsome; settings: 0.75 h
# [14] = test system: Plasmodium falciparum; assay: Antimalarial activity against Plasmodium falciparum 3D7 0087/N9 infected in po dosed SCID mouse assessed as reduction in parasitemia administered 3 days post infection dosed once a day for four consecutive days measured after 7 days; format: functional; settings: 3D7 0087/N9, po; procedure, shortened: as §2
# [15] = Ratio of TC50 for human HepG2 to IC50 for antiplasmodial activity against Plasmodium falciparum 3D7A infected in red blood cells
# Procedure, shortened: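 Denominator is the asexual P. falciparum 3D7A IC50 from a [3H]hypoxanthine incorporation assay, using two or three independent biological replicates. Numerator is the 50% toxicity value in HepG2 cells, expressed as Tox50/Pf 3D7 IC50.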
# [16] = test system: HepG2; assay: Cytotoxicity against human HepG2 cells at 25 uM; format: cell-based; settings: hepg2, 25 µM
# Procedure, shortened: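 HepG2 cells exposed to compound at 25 μM to assess mammalian cytotoxicity.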
# [17] = test system: Plasma; assay: Drug level in Swiss CD1 mouse plasma treated with 5-(3-(Pyridin-3-yl)-5-(trifluoromethyl)phenyl)-N-(4-(pyrrolidin-1-ylmethyl)phenyl)-1,3,4-oxadiazol-2-amine at 500 mg/kg, po by HPLC analysis; format: ADME, organism-based; settings: in vivo
# Procedure, shortened: (§3)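 Mice given high oral doses (250/300 and 500 mg/kg); plasma analysed by HPLC for parent compound and breakdown products, expressed as percentage levels.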
# [18] = Solubility of the compound in fasted state stimulated intestinal fluid at pH 6.5 by HPLC analysis; format: physicochemical; settings: fasted state simulated intestinal fluid
# Procedure, shortened: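 Solubility measured in fasted state simulated intestinal fluid, pH 6.5.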
# [19] = test system: Plasmodium falciparum; assay: Antimalarial activity against Plasmodium falciparum 3D7 0087/N9 infected in SCID mouse assessed as reduction in parasitemia at 67 mg/kg, po administered 3 days post infection dosed once a day for four consecutive days measured 7 days post dose; format: functional, organism-based; procedure, shortened: as §2
# [20] = test system: Plasma; assay: Drug level in Swiss CD1 mouse plasma treated with 5-([3,4'-Bipyridin]-2'-yl)-N-(4-(pyrrolidin-1-ylmethyl)phenyl)-1,3,4-oxadiazol-2-amine at 500 mg/kg, po by HPLC analysis; format: ADME, organism-based; settings: in vivo; procedure, shortened: as §3
# [21] = test system: Plasmodium falciparum; assay: Antimalarial activity against Plasmodium falciparum 3D7 0087/N9 infected in po dosed mouse assessed as average daily exposure in whole blood required to reduce parasitemia administered 3 days post infection dosed once a day for four consecutive days measured 7 days post dose; format: functional, organism-based
# [22] = test system: Mus musculus; assay: Clearance in CD1 mouse at 1 mg/kg, iv measured up to 24 hrs post dose by LC-MS/MS analysis; format: ADME, organism-based; settings: mouse, in vivo, 24 h; procedure, shortened: as §1
# [23] = test system: Plasmodium falciparum; assay: Antimalarial activity against Plasmodium falciparum 3D7 0087/N9 infected in SCID mouse assessed as reduction in parasitemia at 50 mg/kg, po administered 3 days post infection dosed once a day for four consecutive days measured 2 days; format: functional, organism-based; procedure, shortened: as §2
# [24] = Lipophilicity, log D of compound at pH 7.4 by chromatographic method; format: physicochemical; settings: buffer
# [25] = Half life in CD1 mouse at 1 mg/kg, iv measured up to 24 hrs post dose by LC-MS/MS analysis; format: ADME, organism-based; settings: in vivo; procedure, shortened: as §1
smiles,measurement,setting,value
CN1CCc2ccc(Nc3nnc(-c4cccc(-c5cccnc5)c4)o3)nc2C1,IC50,[1],130 nM
CN1CCOc2ccc(Nc3nnc(-c4cccc(-c5cccnc5)c4)o3)cc2C1,Ratio IC50,[2],1
same,IC50,[1],70 nM
same,Ratio IC50,[3],1
same,Ratio IC50,[4],1
same,Ratio IC50,[5],1
same,Ratio IC50,[6],1
same,Ratio IC50,[7],1
same,Ratio IC50,[8],1
same,Ratio IC50,[9],1
same,Vd,[10],2.6 L/kg
same,bioavailability,[11],26.6%
same,Activity,[12],81%
same,intrinsic clearance,[13],13.7 mL/min/g
same,ED90,[14],> 120 mg/kg
same,Ratio,[15],>100
same,Activity,[16],Non-Toxic
O=C(NNC(=O)c1cc(-c2cccnc2)cc(C(F)(F)F)c1)Nc1ccc(CN2CCCC2)cc1,Drug metabolism,[17],Metabolite_Detected
CN1CCc2ncc(Nc3nnc(-c4cc(-c5cccnc5)cc(C(F)(F)F)c4)o3)cc2C1,IC50,[1],30 nM
same,solubility,[18],68 µg/mL
same,Activity,[19],inactive
O=C(NNC(=O)c1cc(-c2cccnc2)ccn1)Nc1ccc(CN2CCCC2)cc1,Drug metabolism,[20],Metabolite_Detected
CN1CCc2ccc(Nc3nnc(-c4cc(-c5cccnc5)ccc4F)o3)cc2C1,IC50,[1],50 nM
same,intrinsic clearance,[13],2.9 mL/min/g
CN1CCc2ccc(Nc3nnc(-c4cc(F)cc(-c5cccnc5)c4)o3)cc2C1,IC50,[1],50 nM
same,intrinsic clearance,[13],< 0.5 mL/min/g
CN1CCc2ccc(Nc3nnc(-c4cc(-c5cccnc5)ccn4)o3)cc2C1,IC50,[1],200 nM
same,AUCED90,[21],1.4 µg.hr/ml/day
same,intrinsic clearance,[13],< 0.5 mL/min/g
same,ED90,[14],33.8 mg/kg
same,solubility,[18],390 µg/mL
Clc1cccc(Nc2nnc(-c3cccc(-c4cccnc4)c3)o2)c1,IC50,[1],5530 nM
same,intrinsic clearance,[13],3.7 mL/min/g
CN(C)Cc1ccc(Nc2nnc(-c3cc(-c4cccnc4)cc(C(F)(F)F)c3)o2)cc1,IC50,[1],30 nM
same,AUCED90,[21],< 2.5 µg.hr/ml/day
same,clearance,[22],76.9 mL/min/kg
same,bioavailability,[11],100%
same,ED90,[14],< 20 mg/kg
same,solubility,[18],57 µg/mL
same,Activity,[23],Active
same,chromatographic logD,[24],3.2 to 3.3
same,half-life,[25],17.4 min
O=C(O)c1cc(-c2cccnc2)cc(C(F)(F)F)c1,Drug metabolism,[17],Metabolite_Detected
CN1Cc2ccc(Nc3nnc(-c4cccc(-c5cccnc5)c4)o3)cc2C1,IC50,[1],70 nM
same,intrinsic clearance,[13],5.1 mL/min/g
CN1CCc2ccc(Nc3nnc(-c4cccc(-c5cccnc5)n4)o3)cc2C1,IC50,[1],1900 nM
CN(C)Cc1ccc(Nc2nnc(-c3cccc(-c4cccnc4)c3)o2)cc1,IC50,[1],30 nM
